Laboratory results: paper PMC6559718 (Journal of biomolecular screening, 2016)

Legend:
[1] = in vitro; conditions: Saccharomyces cerevisiae
[2] = in vitro; conditions: Saccharomyces cerevisiae; remark: listed apart in the source
[3] = test system: yeast strain expressing hANT3; assay: microbe, parasite or virus in culture; assay type: cell-based; conditions: Saccharomyces cerevisiae, read-out: Activity hANT3 IC50
[4] = test system: yeast strain expressing hANT2; assay: microbe, parasite or virus in culture; assay type: cell-based; conditions: Saccharomyces cerevisiae, read-out: Activity hANT2 IC50
[5] = in vitro; conditions: Saccharomyces cerevisiae; remark: listed apart in the source
[6] = in vitro; conditions: Saccharomyces cerevisiae; remark: listed apart in the source
[7] = test system: yeast strain expressing hANT1; assay: microbe, parasite or virus in culture; assay type: cell-based; conditions: Saccharomyces cerevisiae, read-out: Activity hANT1 IC50
[8] = test system: yeast strain expressing hANT4; assay: microbe, parasite or virus in culture; assay type: cell-based; conditions: Saccharomyces cerevisiae, read-out: Activity hANT4 IC50
[9] = target: T1, human ANT2 (Homo sapiens, UniProt P05141); assay: ADP/ATP exchange with isolated yeast mitochondria expressing hANT2; assay type: biochemical; conditions: for ADP/ATP exchange activity / ADP uptake: 10 μM, isolated yeast mitochondria, hANT2 (Fig. 2B left)
T1 sequence (P05141 1-298): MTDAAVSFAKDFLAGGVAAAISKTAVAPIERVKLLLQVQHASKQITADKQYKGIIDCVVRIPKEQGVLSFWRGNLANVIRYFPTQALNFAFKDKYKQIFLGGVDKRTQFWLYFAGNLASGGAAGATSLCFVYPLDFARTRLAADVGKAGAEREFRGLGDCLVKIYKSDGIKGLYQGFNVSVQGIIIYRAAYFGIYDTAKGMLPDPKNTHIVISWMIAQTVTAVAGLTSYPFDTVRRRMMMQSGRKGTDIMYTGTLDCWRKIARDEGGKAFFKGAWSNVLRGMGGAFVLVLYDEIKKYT

[10] = test system: four hANT yeast strains; assay: Yeast growth assay in YPEG medium, the four hANT yeast strains; assay type: cell-based, Saccharomyces cerevisiae; conditions: hANT1, -2, -3 or -4 yeast strains, BKA final 50 μM
[11] = target: T2, human ANT3 (Homo sapiens, UniProt P12236); assay: ADP/ATP exchange with isolated yeast mitochondria expressing hANT3; assay type: biochemical
T2 sequence (P12236 1-298): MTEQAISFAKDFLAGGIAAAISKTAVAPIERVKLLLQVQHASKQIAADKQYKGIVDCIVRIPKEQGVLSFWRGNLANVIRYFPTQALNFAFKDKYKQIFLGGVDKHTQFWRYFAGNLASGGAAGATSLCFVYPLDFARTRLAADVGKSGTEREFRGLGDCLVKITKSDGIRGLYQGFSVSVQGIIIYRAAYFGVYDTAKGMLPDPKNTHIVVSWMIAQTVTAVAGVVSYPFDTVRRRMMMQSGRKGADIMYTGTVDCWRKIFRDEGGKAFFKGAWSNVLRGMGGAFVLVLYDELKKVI

[12] = test system: MiaPaCa-2 cells; assay: Oxygen consumption rate in MiaPaCa-2 cells; assay type: cell-based, human; conditions: after ADP addition, leelamine 50 pM as printed
Method in brief: (§1)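 Cells were kept in RPMI1640 with 10% FBS, plated at 20,000/well, and incubated overnight at 37 °C in 5% CO2. Before the assay, medium was replaced with MAS buffer (mannitol/sucrose/KH2PO4/MgCl2/HEPES/EGTA, 0.2% fatty-acid-free BSA, pH 7.4) plus 10 mM pyruvate and […]. Sequential injections were atpenin A5, 3.5 mM ADP, plasma membrane permeabilizer, then test compound or cATR control. OCR was read on an extracellular flux analyzer.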

[13] = test system: human ANT isoforms; assay: ADP/ATP exchange in L. lactis, human ANT isoforms; assay type: biochemical; conditions: single-concentration test of compounds selected from the yeast growth assay
[14] = target: T3, human ANT1 (Homo sapiens, UniProt P12235); assay: ADP/ATP exchange with isolated yeast mitochondria expressing hANT1; assay type: biochemical
T3 sequence (P12235 1-298): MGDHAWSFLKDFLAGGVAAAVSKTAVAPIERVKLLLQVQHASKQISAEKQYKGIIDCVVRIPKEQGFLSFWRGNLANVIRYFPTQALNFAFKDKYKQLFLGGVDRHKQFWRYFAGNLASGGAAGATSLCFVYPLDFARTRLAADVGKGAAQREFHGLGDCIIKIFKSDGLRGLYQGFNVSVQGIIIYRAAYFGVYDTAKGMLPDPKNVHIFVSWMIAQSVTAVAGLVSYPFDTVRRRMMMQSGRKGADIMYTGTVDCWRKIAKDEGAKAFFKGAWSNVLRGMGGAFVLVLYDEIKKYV

[15] = target: T2, human ANT3; assay: ADP/ATP exchange with Lactococcus lactis expressing hANT3; assay type: biochemical
[16] = test system: HCT116 cells; assay: Oxygen consumption rate in HCT116 cells; assay type: cell-based, human; conditions: after ADP addition, leelamine 50 pM as printed
Method in brief: as §1

[17] = target: T3, human ANT1; assay: ADP/ATP exchange with Lactococcus lactis expressing hANT1; assay type: biochemical
[18] = target: T4, human ANT4 (Homo sapiens, UniProt Q9H0C2); assay: ADP/ATP exchange with isolated yeast mitochondria expressing hANT4; assay type: biochemical
T4 sequence (Q9H0C2 1-315): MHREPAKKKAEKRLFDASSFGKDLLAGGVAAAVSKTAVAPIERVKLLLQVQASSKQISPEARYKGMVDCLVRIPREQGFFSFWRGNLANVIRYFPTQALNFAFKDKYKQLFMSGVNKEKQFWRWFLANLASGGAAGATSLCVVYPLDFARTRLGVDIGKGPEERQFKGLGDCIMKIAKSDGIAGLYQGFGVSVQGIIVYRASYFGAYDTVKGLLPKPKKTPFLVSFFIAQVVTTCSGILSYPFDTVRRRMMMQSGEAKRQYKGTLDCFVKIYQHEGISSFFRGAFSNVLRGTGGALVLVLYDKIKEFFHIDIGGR

[19] = target: T1, human ANT2; assay: ADP/ATP exchange with Lactococcus lactis expressing hANT2; assay type: biochemical
[20] = test system: human ANT isoforms; assay: ADP/ATP exchange in isolated yeast mitochondria, human ANT isoforms; assay type: biochemical

| Compound | IC50 [1] | IC50 [2] | IC50 [3] | IC50 [4] | IC50 [5] | IC50 [6] | IC50 [7] | IC50 [8] | ADP/ATP exchange activity / ADP uptake [9] | inhibition of [3H]ADP uptake by L. lactis [13] | further results |
| --- | --- | --- | --- | --- | --- | --- | --- | --- | --- | --- | --- |
| CC(C)(C)c1cc(C=C(C#N)C#N)cc(C(C)(C)C)c1O [Tyrphostin A9] | > 100 µM | > 100 µM | 24 ± 10 µM | 35 ± 15 µM | > 100 µM | > 100 µM | 42 ± 20 µM | 13 ± 4 µM |  |  |  |
| CO[C@H](C/C=C\C=C\CC/C=C/C[C@H](C)/C=C/C(=C\C(=O)O)CC(=O)O)/C(C)=C\C=C(/C)C(=O)O [BKA, bongkrekic acid] |  |  |  |  |  |  |  |  | completely inhibited |  | activity in LOPAC pilot screen [10]: weakly active |
| Cc1cc(C(C#N)c2ccc(Cl)cc2)c(Cl)cc1NC(=O)c1cc(I)cc(I)c1O (stereo not drawn) [Closantel] | > 100 µM | > 100 µM | 6.3 ± 2.3 µM | 6.1 ± 2.4 µM | > 100 µM | > 100 µM | 4.7 ± 0.8 µM | 9.6 ± 8.7 µM |  | inhibited | IC50 [11]: 100 ± 32 µM; oxygen consumption rate (OCR) [12]: Neither CD437 nor closantel produced an appreciable level of reduction of OCR; IC50 [14]: 52 ± 15 µM; IC50 [9]: 92 ± 32 µM; IC50 [15]: 47 ± 11 µM; oxygen consumption rate (OCR) [16]: inhibited OCR; IC50 [17]: 15 ± 2.8 µM; selectivity for hANT1 over hANT3 ([17]; L. lactis assay): ~ 3 fold; IC50 [18]: 64 ± 25 µM; IC50 [19]: 24 ± 4.2 µM |
| antimycin |  |  |  |  |  |  |  |  | reduced ADP uptake |  |  |
| CC(C)c1ccc2c(c1)CC[C@H]1[C@](C)(CN)CCC[C@]21C [Leelamine] |  |  |  |  |  |  |  |  |  | inhibited | oxygen consumption rate (OCR) [12]: decreased OCR; effect on hANT activity in mitochondrial assays ([20]; 100 μM, all isoforms): inhibited hANT activity; effect on translocase activity in mitochondria ([20]; 10 and 30 μM, hANT4, hANT3 and particularly hANT2 strains): increased translocase activity; effect on translocase activity in L. lactis expressing hANT3 ([15]; Fig. 3C): inhibited the activity; IC50 ([15]; read-out: L. lactis hANT3 IC50, [3H]ADP uptake, ADP/ATP exchange, mean ± SEM): 47 ± 11 µM; oxygen consumption rate (OCR) [16]: decreased the OCR to a similar extent as cATR; effect on translocase activity in L. lactis expressing hANT1 ([17]; Fig. 3C): increased translocase activity; IC50 ([17]; read-out: L. lactis hANT1 IC50, [3H]ADP uptake, ADP/ATP exchange, mean ± SEM): > 100 µM; effect on translocase activity in L. lactis expressing hANT2 ([19]; Fig. 3C): increased translocase activity; IC50 ([19]; read-out: L. lactis hANT2 IC50, [3H]ADP uptake, ADP/ATP exchange, mean ± SEM): > 100 µM |
| C=C1[C@@H]2CC[C@H]3[C@]4(C)C[C@H](O[C@@H]5O[C@H](CO)[C@@H](OS(=O)(=O)O)[C@H](OS(=O)(=O)O)[C@H]5OC(=O)CC(C)C)C[C@@H](C(=O)O)[C@H]4CC[C@]3(C2)[C@H]1O [ATR, atractyloside] |  |  |  |  |  |  |  |  | completely inhibited |  |  |
| C[C@@H]1C[C@H]2CC[C@H](O2)[C@H](C)C(=O)O[C@@H](C)C[C@@H]2CC[C@@H](O2)[C@@H](C)C(=O)O[C@H](C)C[C@H]2CC[C@H](O2)[C@H](C)C(=O)O[C@@H](C)C[C@@H]2CC[C@@H](O2)[C@@H](C)C(=O)O1 [Nonactin] | > 100 µM | > 100 µM | 4.7 ± 1.5 µM | 3.3 ± 1.1 µM | > 100 µM | > 100 µM | 4.4 ± 1.3 µM | 3.3 ± 0.4 µM |  |  |  |
| CN(C)c1ccc(O)c2c1C[C@H]1C[C@H]3[C@H](N(C)C)C(O)=C(C(N)=O)C(=O)[C@@]3(O)C(O)=C1C2=O [Minocycline] | > 100 µM | > 100 µM | > 100 µM | > 100 µM | > 100 µM | > 100 µM | > 100 µM | > 100 µM |  | completely inactive | inhibition of exchange activity in the mitochondrial assay ([20]; 30 μM, in at least one yeast strain (Suppl. Table S1)): strong inhibition |
